A selection: hits, their analogues and other compounds. The true share with any hit is near 1.6%.
FLuc inh counter: counter-screen for luciferase assay inhibitors: firefly luciferase inhibition; P08659; inhibition, % at 10 µM; ATPLite firefly luciferase biochemical luminescence, 10 min; 200,000 tested, 1.5% active;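 active means inhibition above about 50% when tested at 10 µM, limit read from the data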
Target sequence (P08659 whole entry, looked up): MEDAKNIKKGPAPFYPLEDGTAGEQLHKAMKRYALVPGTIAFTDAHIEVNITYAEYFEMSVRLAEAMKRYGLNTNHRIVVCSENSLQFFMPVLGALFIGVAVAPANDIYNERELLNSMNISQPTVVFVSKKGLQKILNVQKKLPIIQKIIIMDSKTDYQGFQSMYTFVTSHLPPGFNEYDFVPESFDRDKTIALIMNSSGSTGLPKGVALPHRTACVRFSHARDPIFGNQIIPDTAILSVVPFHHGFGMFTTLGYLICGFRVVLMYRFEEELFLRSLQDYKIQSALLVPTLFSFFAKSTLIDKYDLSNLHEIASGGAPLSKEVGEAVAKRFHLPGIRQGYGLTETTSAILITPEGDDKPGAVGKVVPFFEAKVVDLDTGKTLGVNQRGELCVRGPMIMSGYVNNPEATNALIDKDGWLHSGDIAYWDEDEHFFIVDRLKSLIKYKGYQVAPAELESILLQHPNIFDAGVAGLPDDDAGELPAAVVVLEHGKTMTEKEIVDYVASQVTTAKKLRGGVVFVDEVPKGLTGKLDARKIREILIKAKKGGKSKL
Platelet DG rel: modulates dense granule release in human platelets; human platelet-rich plasma, SFLLRN dense granule ATP release, luminescence; inhibition, %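 (compounds screened at 7.5 µM in platelet-rich plasma)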; 300,000 tested, 0.22% active; AID 1663;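 active means mean replicate score, as percent of positive control, at or above 50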
FLuc act counter: affects firefly luciferase, flagging false hits in luciferase stimulation screens; P08659; ATPlite luciferase biochemical, luminescence, 10 min; 0 = ATP-free wells, 1 = DMSO control; activation factor at 10 µM; 200,000 tested, under 10 active;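 active means luciferase activation factor, scaled between plate controls, of at least 2 with compound at 10 µM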
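Assay system: Luciferase/luciferin detection reagent, cell-free biochemical luciferase assay / Also added: ATP substrate / Schedule: 10 min at ambient temperature / Measured by: luminescence measurement of luciferase light output / Benchmarks: low control with PBS replacing ATP, high control enzyme plus ATP without compound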
C8 TRAIL sens: caspase-8 TRAIL sensitization | 360,000 tested, 1% active | AID 624354 | NB7+C8 cells + TRAIL, ATPlite viability luminescence | inhibition (viability loss, TRAIL sensitization), % at 10 µM;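 active means compounds causing at least 50% loss of cell viability in the single-dose screen, relative to plate controls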
PPC-1+TRAIL kill: compounds killing PPC-1 cancer cells with TRAIL present (potentiator screen, no TRAIL-free arm). PPC-1 cells + TRAIL, ATPLite viability luminescence. cell killing (% activity), % at 4 µM or 5 µM. 220,000 tested, 0.41% active;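 active means cell killing above 50% in the first pass at 4 µM, then a duplicate retest at 5 µM averaging 50% or more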;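 further: plate controls were cells with TRAIL plus DMSO for no effect and medium-only wells lacking cells for full effect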
* marks the source's active call; other numbers are inactive results; . = not tested or not shown.

SMILES	FLuc inh counter	Platelet DG rel	FLuc act counter	C8 TRAIL sens	PPC-1+TRAIL kill
O=C(Nc1nc2ccc(Cl)cc2s1)c1ccco1	63*	4	0.4	40	8
Cc1ccc(C(=O)Oc2ccc(N3C(=O)CCC3=O)c(C)c2)cc1	54*	-3	0.5	2	14
C=CCNc1ncnc2c1cnn2-c1cccc(C)c1	42	-17	0.6	37	9
Cc1nnc(SCC(=O)N(C)c2c(N)n(Cc3ccccc3)c(=O)[nH]c2=O)n1Cc1ccccc1	-2	4	1	0	-19
N/C(=N\OC(=O)c1ccco1)c1cccc(Br)c1	56*	1	0.4	0	-3
O=C(O)c1ccc(N/N=C/c2ccc3nccnc3c2)cc1	.	56*	.	27	23
Cc1scc(C(=O)N/N=C/c2ccsc2)c1C	84*	-10	0.2	62*	54*
Cc1ccc(/C(N)=N/OC(=O)c2ccc3c(c2)OCO3)cc1	78*	0	0.2	40	25
COc1ccc(-n2ncc(N(C)n3cccc3)c(Cl)c2=O)cc1	54*	.	0.5	35	19
CCCCCCCCN1C(=O)[C@H](CC(=O)NCc2ccc(C)o2)C[C@@]2(C(=O)OC)CCCCC=C12	.	.	.	-11	.
CCCc1cc(=O)oc2c3c(c4c(c12)OC(C)(C)C=C4)OC(C)C(C)C3O (stereo not drawn)	.	3	.	78*	-18
COc1ccc(NC(=O)C[C@H]2C(=O)N(Cc3ccccc3)C[C@@H]2CSC)cc1	.	.	.	-8	.
O=C1NC[C@H](Cc2ccccc2)N(C[C@@H]2CCCN2C[C@H](Cc2ccc(O)cc2)N2C[C@H](Cc3ccccc3)N(CCc3ccccc3)C(=O)C2=O)C1=O	.	.	.	-9	.
COc1ccc(C(C[N+](=O)[O-])C2(c3ccc(OC)c(OC)c3)C(=O)c3ccccc3C2=O)cc1 (stereo not drawn)	18	-3	0.8	53*	43
Cc1cccc(NC(=O)CNC(=O)CSc2ncccn2)c1C	.	.	.	11	.
Cc1oc2c(c1C(=O)O)C(=O)c1ccccc1C2=O	5	1	1	13	20
Nc1[nH]c(C(=O)c2ccccc2)c(-c2c(F)cccc2F)c1C(=O)c1ccc(Cl)c(Cl)c1	.	.	.	-10	.
CCCNC(=O)c1oc2ccc3c(c2c1C)C=CC(C)(C)O3	.	-5	.	3	.
CCOC(=O)[C@]12CCC=C1N(Cc1ccc(Cl)cc1Cl)C(=O)[C@H](CC(=O)NCc1ccc(OC)c(OC)c1)C2	.	.	.	45	.
Cc1ccc(Nc2ccccc2)cc1	-3	-6	1	-3	14
Cc1ccc(C(=O)O/N=C(\N)c2cccnc2)cc1[N+](=O)[O-]	75*	-1	0.3	34	16
Cc1ccc2nc(-c3ccc(NC(=S)NC(=O)CC(C)C)cc3)sc2c1	0	2	1	9	-14
CC(C)Nc1nc(NC(C)(C)C)nc(Oc2ccc(=O)n(-c3ccccc3)n2)n1	-5	60*	1	-5	1
CC(=O)c1ccc(-c2nc3c4ccccc4ccn3c2C(C)=O)o1	-6	51*	1.1	2	0
O=C(C[n+]1cccc(C(=O)Nc2ccccc2)c1)c1ccccc1	.	.	.	3	.
SMILES	FLuc inh counter	Platelet DG rel	FLuc act counter	C8 TRAIL sens	PPC-1+TRAIL kill
COc1ccc(-c2cc(C(=O)OCC(=O)Nc3ccc4c(c3)OCO4)c3ccccc3n2)cc1	16	6	0.8	56*	31
CC(C)CC(=O)Nc1nc2c(c(=O)[nH]1)CCCC2	-5	-1	1	62*	19
Cc1ccc2cc(C(c3nnnn3C3CCCC3)N(Cc3cccnc3)Cc3ccco3)c(=O)[nH]c2c1 (stereo not drawn)	-1	-8	1	10	53*
O=C(Nc1ccc(NC(=O)C2CC2)cn1)c1ccccc1Cl	24	.	0.8	7	5
O=C(Nc1ccccc1C(=O)N/N=C/c1ccc(O)cc1)c1ccccc1	.	124*	.	79*	29
Cc1ccc(CONC(=O)c2ccccc2)cc1	.	-24	.	10	12
O=C(C=C1SCCS1)/C=C/c1ccco1	70*	14	0.3	34	4
Cc1cc(N/N=C/c2cccc(Br)c2)nc2ccccc12	35	3	0.7	8	11
OCCNc1ncnc2c1ncn2[C@H]1CN(Cc2ccncc2)C[C@@H](CO)O1	.	.	.	-11	.
Cc1cc2ncc(-c3ccc(Cl)cc3)cn2n1	56*	9	0.4	36	24
O=C(OCc1ccccc1)N1CCCC2CC1c1ccccc12 (stereo not drawn)	.	.	.	18	.
COc1ccc(-c2cn3ccccc3n2)cc1[N+](=O)[O-]	79*	-2	0.2	61*	36
COc1ccc(C(=O)Nc2nc3ccccc3[nH]2)cc1	.	-3	.	91*	.
C[C@H](CO)N1C[C@H](C)[C@@H](CN(C)C(=O)NC2CCCCC2)Oc2c(NS(=O)(=O)c3ccccc3)cccc2C1=O	.	.	.	50*	.
c1ccc(-c2nnc(NC3=NCCC3)o2)cc1	66*	-4	0.3	33	40
O=C(CSc1ncnc2c1nnn2-c1ccc(F)cc1)NCC1CCCO1 (stereo not drawn)	22	-2	0.8	3	14
COc1ccc(C(=O)O/N=C(\N)c2ccccn2)cc1	.	34	.	92*	.
COC(=O)c1ccc(NC(=O)c2nc(S(=O)(=O)Cc3cccc(C)c3)ncc2Cl)cc1	.	-2	.	43	.
CC(C)c1ccc(OCc2nc(-c3ccccn3)no2)c(Br)c1	36	3	0.6	15	-2
O=C(CSc1ncnc2ccccc12)c1cccs1	70*	2	0.3	3	2
Cc1ccc(NC(=O)C(C)Sc2nnc3n2CCCCC3)cc1S(=O)(=O)N1CCOCC1 (stereo not drawn)	.	.	.	5	.
O=C(NNC(=O)c1cc2ccccc2o1)c1ccc(F)cc1	.	.	.	2	.
Cc1nc2ccccc2n1C(c1cccnc1)c1nc2ccccc2[nH]1 (stereo not drawn)	.	.	.	-7	.
COc1ccc(C2C(C(=O)N3CCC(C)CC3)c3ccccc3C(=O)N2C)cc1 (stereo not drawn)	-6	4	1.1	54*	3
COc1ccc(CCCC(=O)N/N=C/c2cccc(OC)c2O)cc1C	4	3	1	52*	20
SMILES	FLuc inh counter	Platelet DG rel	FLuc act counter	C8 TRAIL sens	PPC-1+TRAIL kill
COC(=O)[C@@]12C[C@@H](CC(=O)N3CCCCC3)C(=O)N(Cc3ccco3)C1=CCC(C)(C)C2	.	.	.	-6	.
CCOc1cccc(C(=O)Nc2ccc3[nH]ncc3c2)c1	.	13	.	62*	.
Nc1c(C(=O)O)cnc2c(-c3ccc(Cl)cc3)cnn12	58*	23	0.4	20	34
Cc1cccc(OCC(=O)Nc2ccc3c(c2)OCCO3)c1	54*	.	0.5	23	17
COc1ccc(/C=C2\CCC(C3CCCC3)C2=O)c(OC)c1OC (stereo not drawn)	.	5	.	4	.
COc1ccc(OC)c(C(O)c2ncc(-c3cccc4ccccc34)[nH]2)c1 (stereo not drawn)	.	.	.	-5	.
COc1ccc(C(C)(O)c2nc(-c3cccc(O)c3)cs2)cc1 (stereo not drawn)	.	.	.	-6	.
CC(C)C[C@H](NC(=O)c1[nH]cnc1C(=O)Nc1ccc(CNC(=O)OC(C)(C)C)cc1)C(=O)OCc1ccccc1	.	-6	.	48	-3
COC(=O)c1ccc2c(c1)C(C)(C)C(/C=C/c1ccc(O)cc1)=[N+]2C	19	15	0.8	52*	34
CN(c1ccccc1C(=O)Nc1ccc2c(c1)OCCO2)S(C)(=O)=O	-7	4	1.1	14	34
